From the M2OR odorant receptor database

What was measured:
Conditions in all cases: stereoisomer not certain
[1] = biological target: T1, UniProt Q8VGC6
T1 sequence (whole entry): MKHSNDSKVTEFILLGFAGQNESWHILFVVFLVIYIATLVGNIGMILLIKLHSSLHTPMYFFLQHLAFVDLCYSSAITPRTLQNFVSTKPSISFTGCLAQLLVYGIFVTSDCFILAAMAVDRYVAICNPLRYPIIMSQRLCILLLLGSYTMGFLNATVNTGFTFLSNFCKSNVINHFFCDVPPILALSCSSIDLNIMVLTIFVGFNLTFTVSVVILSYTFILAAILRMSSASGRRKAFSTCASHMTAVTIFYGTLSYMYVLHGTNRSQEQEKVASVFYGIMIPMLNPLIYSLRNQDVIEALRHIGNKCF
Outline: (§1)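 Values were gathered from published papers (main text and supplementary material), with extra details requested from the original authors when needed, and checked for typos and inconsistencies. Each receptor–molecule pair is called responsive (active) if the original authors judged the measured signal statistically different from baseline, and non-responsive (inactive) otherwise. Assay methods varied by source, often transient mammalian cell-line luciferase assays. Recorded details include cell line, G-protein, co-transfected protein and tags.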

[2] = biological target: T2, UniProt Q8VGJ3
T2 sequence (whole entry): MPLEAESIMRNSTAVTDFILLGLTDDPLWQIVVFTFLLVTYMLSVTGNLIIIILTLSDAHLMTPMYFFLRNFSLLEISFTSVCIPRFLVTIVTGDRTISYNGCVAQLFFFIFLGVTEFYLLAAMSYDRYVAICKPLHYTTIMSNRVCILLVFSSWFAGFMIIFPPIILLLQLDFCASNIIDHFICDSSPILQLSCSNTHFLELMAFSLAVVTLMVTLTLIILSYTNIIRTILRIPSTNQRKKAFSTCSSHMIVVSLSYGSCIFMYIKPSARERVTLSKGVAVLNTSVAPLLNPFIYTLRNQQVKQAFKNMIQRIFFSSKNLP
Outline: as §1

[3] = biological target: T3, UniProt Q8VGL0
T3 sequence (whole entry): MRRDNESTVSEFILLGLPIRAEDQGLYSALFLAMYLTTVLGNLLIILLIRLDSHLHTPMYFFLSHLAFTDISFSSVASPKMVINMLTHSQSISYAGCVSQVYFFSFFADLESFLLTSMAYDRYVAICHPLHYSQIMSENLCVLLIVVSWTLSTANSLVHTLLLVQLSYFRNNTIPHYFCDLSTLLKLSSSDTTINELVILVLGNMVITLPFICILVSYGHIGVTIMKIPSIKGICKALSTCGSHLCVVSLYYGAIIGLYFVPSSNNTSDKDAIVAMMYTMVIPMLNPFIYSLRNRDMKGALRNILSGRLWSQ
Outline: as §1

[4] = biological target: T4, UniProt Q8VGU3
T4 sequence (whole entry): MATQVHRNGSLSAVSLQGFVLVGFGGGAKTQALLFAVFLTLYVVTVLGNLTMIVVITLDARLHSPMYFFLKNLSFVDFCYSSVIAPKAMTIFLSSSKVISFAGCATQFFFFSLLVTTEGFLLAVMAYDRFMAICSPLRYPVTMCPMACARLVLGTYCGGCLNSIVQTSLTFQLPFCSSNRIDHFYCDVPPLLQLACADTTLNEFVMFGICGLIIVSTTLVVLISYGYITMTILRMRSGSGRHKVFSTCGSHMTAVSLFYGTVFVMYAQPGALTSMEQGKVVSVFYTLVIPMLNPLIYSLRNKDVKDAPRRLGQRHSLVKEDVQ
Outline: as §1

[5] = biological target: T5, UniProt Q8VGV7
T5 sequence (whole entry): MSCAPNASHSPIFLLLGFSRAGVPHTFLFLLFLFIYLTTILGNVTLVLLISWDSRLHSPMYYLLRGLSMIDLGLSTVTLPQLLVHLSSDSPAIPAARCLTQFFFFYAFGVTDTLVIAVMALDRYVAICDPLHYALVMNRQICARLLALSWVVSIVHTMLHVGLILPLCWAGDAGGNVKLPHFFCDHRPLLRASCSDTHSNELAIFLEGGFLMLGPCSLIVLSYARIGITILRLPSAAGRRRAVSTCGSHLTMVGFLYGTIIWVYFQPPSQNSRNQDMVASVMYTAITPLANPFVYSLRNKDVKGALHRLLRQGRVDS
Outline: as §1

[6] = biological target: T6, UniProt Q8VGX3
T6 sequence (whole entry): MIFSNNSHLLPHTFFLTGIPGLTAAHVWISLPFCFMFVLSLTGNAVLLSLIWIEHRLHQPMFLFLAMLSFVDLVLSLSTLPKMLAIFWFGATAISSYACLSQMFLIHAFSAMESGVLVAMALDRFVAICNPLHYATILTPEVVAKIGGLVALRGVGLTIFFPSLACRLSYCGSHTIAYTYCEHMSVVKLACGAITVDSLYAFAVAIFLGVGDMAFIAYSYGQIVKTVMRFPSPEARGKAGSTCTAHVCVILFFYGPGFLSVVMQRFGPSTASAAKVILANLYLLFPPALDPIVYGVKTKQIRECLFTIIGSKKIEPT
Outline: as §1

[7] = biological target: T7, UniProt Q8VGX5
T7 sequence (whole entry): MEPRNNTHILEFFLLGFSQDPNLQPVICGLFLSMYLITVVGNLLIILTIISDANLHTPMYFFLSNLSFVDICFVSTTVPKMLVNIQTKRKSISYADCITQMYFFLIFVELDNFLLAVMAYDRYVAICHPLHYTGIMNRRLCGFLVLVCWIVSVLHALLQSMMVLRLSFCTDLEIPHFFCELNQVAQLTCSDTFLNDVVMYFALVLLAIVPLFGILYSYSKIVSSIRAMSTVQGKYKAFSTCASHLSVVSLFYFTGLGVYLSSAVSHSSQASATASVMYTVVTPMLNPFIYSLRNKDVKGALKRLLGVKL
Outline: as §1

[8] = biological target: T8, UniProt Q8VGW5
T8 sequence (whole entry): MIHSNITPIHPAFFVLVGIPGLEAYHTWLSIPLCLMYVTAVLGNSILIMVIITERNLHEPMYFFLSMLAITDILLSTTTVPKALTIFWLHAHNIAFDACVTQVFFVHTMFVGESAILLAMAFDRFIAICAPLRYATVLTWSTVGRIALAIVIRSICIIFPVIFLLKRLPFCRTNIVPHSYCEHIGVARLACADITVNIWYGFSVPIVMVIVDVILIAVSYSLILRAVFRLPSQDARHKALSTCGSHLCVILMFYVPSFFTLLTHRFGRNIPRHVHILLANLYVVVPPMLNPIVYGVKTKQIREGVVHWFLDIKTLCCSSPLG
Outline: as §1

SMILES	odorant receptor agonist call [1]	odorant receptor agonist call [2]	odorant receptor agonist call [3]	odorant receptor agonist call [4]	odorant receptor agonist call [5]	odorant receptor agonist call [6]	odorant receptor agonist call [7]	odorant receptor agonist call [8]
C=C(CC)CCCC(C)(C)O	inactive	inactive	inactive	inactive	inactive	inactive	inactive	–
CCCC(C)C(=O)OCC (stereo not given)	inactive	inactive	inactive	inactive	inactive	inactive	inactive	–
CCSSCC	inactive	inactive	inactive	inactive	inactive	inactive	inactive	–
CCCCCCC(C=O)=Cc1ccccc1	inactive	inactive	inactive	inactive	inactive	inactive	inactive	–
Cc1ccc2c(c1)OCC(=O)CO2	inactive	inactive	inactive	inactive	inactive	inactive	inactive	–
CCCCCC(C)O (stereo not given)	inactive	inactive	inactive	inactive	inactive	inactive	inactive	–
CC=Cc1ccc(OC)cc1	inactive	inactive	inactive	inactive	inactive	inactive	inactive	–
CNc1ccccc1C(=O)OC	inactive	inactive	inactive	inactive	inactive	inactive	active	–
O=C(OCc1ccccc1)c1ccccc1O	inactive	inactive	inactive	inactive	inactive	inactive	inactive	–
CC=CC(=O)C1=C(C)CCCC1(C)C	inactive	inactive	inactive	inactive	inactive	inactive	active	–
CCCCOC(=O)CCC	inactive	–	–	–	–	–	–	inactive
O=C(O)C1CCC1	inactive	inactive	inactive	inactive	inactive	inactive	inactive	–
CCCCCCCOC(=O)C(C)C	inactive	inactive	inactive	inactive	inactive	inactive	inactive	–
C1CCOCC1	inactive	inactive	inactive	inactive	inactive	inactive	inactive	–
CCCCCC=CCCC=O	inactive	inactive	inactive	inactive	inactive	inactive	inactive	–
CCCCCCCCCC=CC=O	inactive	inactive	inactive	inactive	inactive	inactive	inactive	–
CCC(C)O (stereo not given)	inactive	inactive	inactive	inactive	inactive	inactive	inactive	–
CC(=O)OCCc1ccccc1	inactive	inactive	inactive	inactive	active	inactive	inactive	–
C=CC(=C)CCC=C(C)C	inactive	inactive	inactive	inactive	inactive	inactive	inactive	–
CCc1ccccc1O	inactive	inactive	active	inactive	inactive	inactive	inactive	–
CC(C)CCN	inactive	inactive	inactive	inactive	inactive	inactive	inactive	–
CCCCCCC(=O)OCCCC	inactive	inactive	inactive	inactive	inactive	inactive	inactive	–
C=C1C2CCC(C2)C1(C)C (stereo not given)	inactive	inactive	inactive	inactive	inactive	inactive	inactive	–
CCCCCCCCC=CC=O	inactive	inactive	inactive	inactive	inactive	inactive	inactive	–
CCC(C)c1nccnc1OC (stereo not given)	inactive	inactive	inactive	inactive	inactive	inactive	active	–
COc1cnccn1	inactive	inactive	inactive	inactive	inactive	inactive	inactive	–
Cc1ccc(OC(=O)C(C)C)cc1	inactive	inactive	inactive	inactive	inactive	inactive	inactive	–
COc1nccnc1C(C)C	inactive	inactive	inactive	inactive	inactive	inactive	inactive	–
CCCCCCCCCCOC(C)=O	inactive	inactive	inactive	inactive	inactive	inactive	inactive	–
CC(=O)OC1(C)CCC23CC1C(C)(C)C2CCC3C (stereo not given)	inactive	inactive	inactive	active	inactive	inactive	inactive	–
